According to ChEMBL document CHEMBL4184148 (Bioorg Med Chem Lett, 2017):

Assays:
[1] = molecular target: Serine/threonine-protein kinase Nek5 (Homo sapiens) (UniProt Q6P3R8); experiment: Binding affinity to wild-type human partial length NEK5 (M1 to M279 residues) expressed in Escherichia coli BL21 at 1 uM by Kinomescan method relative to control
[2] = molecular target: Casein kinase II subunit alpha' (Homo sapiens) (UniProt P19784); experiment: Binding affinity to wild-type human full length CSNK2A2 (M1 to R350 residues) expressed in HEK293 cells at 1 uM by Kinomescan method relative to control; format: cell-based
Method in brief: (§1)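 Run as one kinome-wide competition binding panel with each compound at a single fixed concentration. Results were plotted as a kinome-wide selectivity map.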

[3] = molecular target: MAP kinase-interacting serine/threonine-protein kinase 2 (Homo sapiens) (UniProt Q9HBH9); experiment: Binding affinity to wild-type human partial length MKNK2 (G63 to S388 residues) expressed in HEK293 cells at 1 uM by Kinomescan method relative to control; format: cell-based
[4] = molecular target: SRSF protein kinase 2 (Homo sapiens) (UniProt P78362); experiment: Binding affinity to wild-type human full length SRPK2 (M1 to S686 residues) expressed in Escherichia coli BL21 at 1 uM by Kinomescan method relative to control
Method in brief: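 Kinome-wide competition binding panel run by an outside provider, with each compound tested at a single concentration. Activity is read against the kinase panel.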

[5] = molecular target: MAP kinase-activated protein kinase 5 (Homo sapiens) (UniProt Q8IW41); experiment: Binding affinity to wild-type human partial length MAPKAPK5 (M1 to D322 residues) expressed in HEK293 cells at 1 uM by Kinomescan method relative to control; format: cell-based
[6] = system: Receptor-type tyrosine-protein kinase FLT3 (Homo sapiens), P36888 [R834Q]; experiment: Binding affinity to human partial length FLT3 R834Q mutant (V592 to Y969 residues) expressed in HEK293 cells at 1 uM by Kinomescan method relative to control; format: cell-based
[7] = molecular target: Serine/threonine-protein kinase MRCK alpha (Homo sapiens) (UniProt Q5VT25); experiment: Binding affinity to wild-type human partial length MRCKA (L57 to V418 residues) expressed in Escherichia coli BL21 at 1 uM by Kinomescan method relative to control
[8] = molecular target: Aurora kinase B (Homo sapiens, UniProt Q96GD4); experiment: Inhibition of Aurora B in human HCT116 cells assessed as reduction in histone H3 phosphorylation at S10 residues after 4 hrs by Western blot analysis; format: cell-based
Method in brief: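 Cells were exposed to compound in dose-response for 4 h, then lysed for western blotting of histone H3 pS10. The cellular EC50 was derived from the dose-response curves. Three replicate experiments were run.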

[9] = molecular target: Protein kinase C epsilon type (Homo sapiens) (UniProt Q02156); experiment: Binding affinity to wild-type human partial length PRKCE (A378 to P737 residues) expressed in HEK293 cells at 1 uM by Kinomescan method relative to control; format: cell-based
[10] = molecular target: Inhibitor of nuclear factor kappa-B kinase subunit beta (Homo sapiens) (UniProt O14920); experiment: Binding affinity to wild-type human full length IKK-beta (M1 to S756 residues) expressed in HEK293 cells at 1 uM by Kinomescan method relative to control; format: cell-based; method in brief: as §1
[11] = molecular target: Tyrosine-protein kinase Fgr (Homo sapiens) (UniProt P09769); experiment: Binding affinity to wild-type human partial length FGR (L233 to T529 residues) expressed in Escherichia coli BL21 at 1 uM by Kinomescan method relative to control
[12] = molecular target: Dual specificity protein kinase CLK3 (Homo sapiens) (UniProt P49761); experiment: Binding affinity to wild-type human full length CLK3 (M1 to R490 residues) expressed in Escherichia coli BL21 at 1 uM by Kinomescan method relative to control; method in brief: as §1
[13] = molecular target: Serine/threonine-protein kinase Chk1 (Homo sapiens) (UniProt O14757); experiment: Binding affinity to wild-type human partial length CHEK1 (M1 to G289 residues) expressed in Escherichia coli BL21 at 1 uM by Kinomescan method relative to control
[14] = molecular target: Mast/stem cell growth factor receptor Kit (Homo sapiens) (UniProt P10721); experiment: Binding affinity to wild-type human partial length autoinhibited KIT (Y545 to D952 residues) expressed in HEK293 cells at 1 uM by Kinomescan method relative to control; format: cell-based; parameters: scale not given: the % may be the effect or the level left
[15] = molecular target: Mitogen-activated protein kinase kinase kinase 15 (Homo sapiens) (UniProt Q6ZN16); experiment: Binding affinity to wild-type human partial length MAP3K15 (T625 to L932 residues) expressed in HEK293 cells at 1 uM by Kinomescan method relative to control; format: cell-based
[16] = molecular target: Ephrin type-A receptor 1 (Homo sapiens) (UniProt P21709); experiment: Binding affinity to wild-type human partial length EPHA1 (V588 to I913 residues) expressed in Escherichia coli BL21 at 1 uM by Kinomescan method relative to control
[17] = molecular target: Hormonally up-regulated neu tumor-associated kinase (Homo sapiens) (UniProt P57058); experiment: Binding affinity to wild-type human partial length HUNK (A31 to K354 residues) expressed in Escherichia coli BL21 at 1 uM by Kinomescan method relative to control
[18] = molecular target: Cyclin-dependent kinase 11A (Homo sapiens) (UniProt Q9UQ88); experiment: Binding affinity to wild-type human partial length CDC2L2 (D391 to K730 residues) expressed in Escherichia coli BL21 at 1 uM by Kinomescan method relative to control
[19] = molecular target: Serine/threonine-protein kinase tousled-like 2 (Homo sapiens) (UniProt Q86UE8); experiment: Binding affinity to wild-type human partial length TLK2 (E424 to N749 residues) expressed in Escherichia coli BL21 at 1 uM by Kinomescan method relative to control
[20] = molecular target: Megakaryocyte-associated tyrosine-protein kinase (Homo sapiens) (UniProt P42679); experiment: Binding affinity to wild-type human full length CTK (M43 to P508 residues) expressed in HEK293 cells at 1 uM by Kinomescan method relative to control; format: cell-based; method in brief: as §1
[21] = system: Receptor-type tyrosine-protein kinase FLT3 (Homo sapiens), P36888 [UNDEFINED MUTATION]; experiment: Binding affinity to human partial length FLT3 ITD/F691L double mutant expressed in Escherichia coli BL21 at 1 uM by Kinomescan method relative to control
[22] = system: Epidermal growth factor receptor (Homo sapiens), P00533 [L861Q]; experiment: Binding affinity to human partial length EGFR L861Q mutant (R669 to V1011 residues) expressed in Escherichia coli BL21 at 1 uM by Kinomescan method relative to control
[23] = molecular target: Calcium/calmodulin-dependent protein kinase type IV (Homo sapiens) (UniProt Q16566); experiment: Binding affinity to wild-type human partial length CAMK4 (A22 to A322 residues) expressed in Escherichia coli BL21 at 1 uM by Kinomescan method relative to control
[24] = molecular target: Vascular endothelial growth factor receptor 3 (Homo sapiens) (UniProt P35916); experiment: Binding affinity to wild-type human partial length FLT4 (E821 to E1196 residues) expressed in Escherichia coli BL21 at 1 uM by Kinomescan method relative to control
[25] = molecular target: G protein-coupled receptor kinase 4 (Homo sapiens) (UniProt P32298); experiment: Binding affinity to wild-type human full length GRK4 (M1 to C578 residues) expressed in Escherichia coli BL21 at 1 uM by Kinomescan method relative to control; method in brief: as §1

Compound	Activity [1] [%]	Activity [2] [%]	Activity [3] [%]	Activity [4] [%]	Activity [5] [%]	Activity [6] [%]	Activity [7] [%]	EC50 [8] [nM]	Activity [9] [%]	Activity [10] [%]	Activity [11] [%]	Activity [12] [%]	Activity [13] [%]	Activity [14] [%]	Activity [15] [%]	Activity [16] [%]	Activity [17] [%]	Activity [18] [%]	Activity [19] [%]	Activity [20] [%]	further results
CCC(=O)Nc1ccc(C(=O)Nc2ccc(Nc3ncc4c(n3)N(C)c3ccc(C)cc3C(=O)N4C)cc2)cc1	86	83	84	100	55	86	100	11	100	95	96	91	87	90	62	100	91	88	100	95	Activity [21]: 68%; Activity [22]: 97%; Activity [23]: 87%; Activity [24]: 89%; Activity [25]: 100%
C=CC(=O)Nc1ccc(C(=O)Nc2ccc(Nc3ncc4c(n3)N(C)c3ccc(C)cc3C(=O)N4C)cc2)cc1	100	100	66	99	99	98	94	7.1	87	97	93	89	100	96	100	97	100	100	98	100	Activity [21]: 100%; Activity [22]: 79%; Activity [23]: 89%; Activity [24]: 98%; Activity [25]: 97%
